Compounds with a hit are over-represented: about 0.44% of the library has one in this group of screens.
RAD54 inh = RAD54 (human) branch migration inhibition | RAD54 Holliday junction branch migration, FAM/BHQ fluorescence | inhibition, % at 10.4 µM | hit rate 0.14% among 360,000 | AID 602329;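 active = mean normalized replicate activity at least 40 and at least half of replicates scoring 40 or more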;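 note: 0% = median of neutral control wells and 100% = median of positive control wells; inhibitors cause a drop in the FAM fluorescence signal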
ERp5 inh = ERp5 (human) disulfide isomerase inhibition; Q15084; ERp5 insulin aggregation, absorbance 650 nm, 90 min; inhibition, % at 9.99 µM; hit rate 0.05% among 350,000;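 active = mean replicate inhibition above about 25%, with every replicate also reaching it, limit read from the data, passing the limit was not always enough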
FN deposition inh = fibronectin deposition inhibition | AH1F fibroblasts, Alexa488-fibronectin deposition fluorescence, overnight | inhibition, % at 12.6 µM | hit rate 0.086% among 350,000;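 active = mean inhibition across replicates of 30% or more, regardless of how many single replicates reach that level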;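 note: positive control wells lacked labelled fibronectin entirely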
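Assay system: AH1F fibroblast monolayer, labelled fibronectin deposition. Amount: 10000 cells per well. Also added: labelled fibronectin 24 nM. Compound: single-point pinned compound. Incubation: cell attachment 1 h, compound and FN exposure overnight. Detection: fluorescence after three HBSS washes, excitation 485 nm, emission 525 nm. Read-out: inhibition of fibronectin deposition signal.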
S100A4 inh HTS = blocks human S100A4 binding to myosin IIA peptide | S100A4/TAMRA-MyoIIA peptide fluorescence polarization | inhibition, % at 10.7 µM | hit rate 0.14% among 360,000 | AID 652163;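 active = mean inhibition of at least 70% across replicates, with every replicate also reaching that level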
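System – human S100A4 monomer protein, biochemical binding assay · Buffer or medium – Calcium-containing HEPES buffer, pH 7.2 · Timing – 5 min between mix addition and reading · Also added – TAMRA-labelled myosin IIA heavy-chain peptide probe, 5 nM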
PDI inh = blocks human protein disulfide isomerase activity | PDI insulin aggregation turbidity, A650, 90 min | inhibition, % at 10 µM | hit rate 0.052% among 350,000 | AID 588391;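 active = mean inhibition across replicates of 30% or more, whatever share of single replicates reach that level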
Target sequence (P07237 whole entry, looked up): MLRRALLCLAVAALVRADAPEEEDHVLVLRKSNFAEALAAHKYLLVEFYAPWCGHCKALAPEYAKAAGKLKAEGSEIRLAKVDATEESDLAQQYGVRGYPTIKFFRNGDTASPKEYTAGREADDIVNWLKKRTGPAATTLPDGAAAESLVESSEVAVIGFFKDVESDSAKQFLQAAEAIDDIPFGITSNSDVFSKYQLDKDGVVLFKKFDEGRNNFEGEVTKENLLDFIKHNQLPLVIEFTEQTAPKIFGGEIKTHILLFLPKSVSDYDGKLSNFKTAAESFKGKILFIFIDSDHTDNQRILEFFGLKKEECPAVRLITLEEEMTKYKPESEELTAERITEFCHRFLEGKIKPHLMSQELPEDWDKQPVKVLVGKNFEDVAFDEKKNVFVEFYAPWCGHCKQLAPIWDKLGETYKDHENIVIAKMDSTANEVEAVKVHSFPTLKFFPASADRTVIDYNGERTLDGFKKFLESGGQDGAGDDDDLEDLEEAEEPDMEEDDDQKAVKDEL
PglD DTNB = blocks C. jejuni PglD acetyltransferase activity | inhibition, % at 12.5 µM | purified PglD enzyme, DTNB colorimetric CoA detection | hit rate 0.098% among 360,000; in the data active = inhibition above about 16%, passing the limit was not always enough
PglD confirm = confirmation of Campylobacter jejuni PglD acetyltransferase inhibitors | shares compounds with PglD DTNB | AID 743156 | Purified C. jejuni PglD, DTNB absorbance 412 nm | inhibition, % at 20 µM | 320 tested, under 10 active;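 active = mean inhibition across replicates of at least 20% with every single replicate also at 20% or more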;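 note: initial rate of CoA release by acetyl transfer from AcCoA to the UDP-4-amino sugar; 0% = median of neutral control wells and 100% = median of positive control wells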
An asterisk follows results filed as active; . = no result shown.

SMILES | RAD54 inh | ERp5 inh | FN deposition inh | S100A4 inh HTS | PDI inh | PglD DTNB | PglD confirm
Cc1cc(C)cc(N(C(C)C(=O)N2CCCC2)S(C)(=O)=O)c1 (stereo unspecified) | 5.1 | 3.2 | 3.9 | 1.8 | 1.9 | 74.6* | -8.6
CCn1cc(C(=O)NCCCN2CCCC(C)C2)c(=O)c2cc(S(=O)(=O)N3CCOCC3)ccc21 (stereo unspecified) | -27.5 | 1.0 | -6.1 | -1.6 | 0.4 | 24.2* | 8.4
Cc1cc(NC(=O)C2CCN(S(=O)(=O)c3cnc[nH]3)CC2)ccc1Br | 4.6 | . | 1.3 | . | 4.6 | 27.7* | 3.8
O=C(CCCOc1ccccc1)Nc1cccc(S(=O)(=O)N2CCOCC2)c1 | -10.7 | -1.6 | . | -10.2 | -18.3 | 20.8* | -3.8
Oc1cc2c(cc1CN1CCN(c3cccc(C(F)(F)F)c3)CC1)CCC2 | 3.3 | . | 8.0 | . | 2.9 | 55.1* | 0.8
CCCNC(=O)[C@@H]1[C@@H](CO)[C@@H]2Cn3c(ccc(C4=CCCC4)c3=O)[C@H]1N2C(=O)CC | -4.2 | 0.1 | . | 1.6 | . | -8.8 | .
O=C(C[C@H]1CC[C@H](NC(=O)CC2CC2)[C@@H](CO)O1)NCc1ccc(Cl)cc1 | -3.9 | -1.2 | . | 2.0 | . | -3.0 | .
COCC(=O)N1CC2(CCN(C(=O)NC(C)C)CC2)c2c(n(C)c3cc(OC)ccc23)[C@H]1CO | . | 0.3 | . | 2.4 | . | . | .
CCC(C)(C)NC(=O)Cc1ccc(C)cc1 | 2.3 | . | -2.0 | . | -14.4 | 47.6* | -2.1
COc1cccc(C(C)(O)c2nc(-c3ccc4ccccc4c3)cs2)c1 (stereo unspecified) | 2.1 | -6.4 | 15.7 | 3.9 | 1.4 | 3.6 | .
CC(=O)C1=C(O)C(=O)N(Cc2ccco2)C1c1ccccc1F (stereo unspecified) | . | 0.8 | -6.1 | -1.6 | 2.0 | . | .
O=C(CCCCCCC(=O)NCc1ccccc1)NCc1ccccc1 | -24.5 | -1.2 | 6.2 | -1.0 | -6.6 | 83.6* | -12.7
CC(=O)Nc1ccc2c(c1)C(=O)N(C)[C@H]1CC[C@H](CC(=O)NCC3CC3)O[C@H]1CO2 | 0.4 | 11.1 | -13.6 | -21.9 | . | 2.6 | .
Cc1ccccc1OCC(=O)N/N=C/c1cc2ccccc2nc1Cl | 4.6 | . | 0.4 | . | 10.1 | 25.6* | 3.1
Cc1cc(C)c2c(NC(N)=S)n[nH]c2n1 | 3.0 | 3.0 | . | -4.5 | -4.6 | 25.7* | -0.3
CC1=CC(=NOC(=O)/C=C/c2ccccc2)C=C(C)C1=O | -1.4 | . | . | . | 2.7 | 28.0* | -0.7
O=C(Cc1cc(=O)oc2cc(O)ccc12)N[C@@H](Cc1c[nH]c2ccccc12)C(=O)O | -6.6 | 3.7 | 5.3 | -4.5 | 25.2 | 4.6 | .
O=C(Nc1ccc(S(=O)(=O)N2CCOCC2)cc1)c1cccc(Br)c1 | 2.5 | -6.8 | -7.9 | -4.4 | 3.4 | -5.8 | .
O=S(=O)(c1cccs1)N1CCN(Cc2nc3ccccc3s2)CC1 | 1.8 | . | 9.2 | . | 2.5 | 24.1* | -0.9
CC(C)C#Cc1cnc2c(c1)C(=O)N([C@@H](C)CO)C[C@H](C)[C@@H](CN(C)C(=O)Nc1ccc(F)cc1)O2 | -13.8 | 0.4 | -1.4 | -2.8 | . | -2.2 | .
NCC[C@H]1CC[C@@H](NC(=O)C2CC2)[C@@H](CO)O1 | . | -7.3 | 1.0 | -0.7 | . | . | .
C[C@H]1CN([C@@H](C)CO)C(=O)c2cc(-c3cccc(C#N)c3)cnc2O[C@@H]1CN(C)C(=O)C1CCCCC1 | . | -0.8 | . | 27.4 | . | . | .
CNC[C@H]1Oc2c(NC(C)=O)cccc2C(=O)N(C)C[C@@H]1C | . | . | 10.4 | . | . | . | .
CCOC(=O)C1CCCN(C2CC(=O)N(c3ccccc3)C2=O)C1 (stereo unspecified) | 12.6 | 4.7 | 7.0 | -1.0 | -2.6 | 27.2* | -3.0
C[C@@H]1CCCCO[C@@H](CN(C)C(=O)Nc2ccccc2)[C@@H](C)CN([C@@H](C)CO)C(=O)c2cc(NC(=O)CCC(F)(F)F)ccc2O1 | . | -7.2 | 5.2 | -3.7 | . | . | .
Cc1ccccc1N1CC2=C(C1=O)C(c1ccccc1)NC(=O)N2C (stereo unspecified) | -4.6 | -1.8 | -5.1 | 2.6 | -3.6 | -0.5 | .
